Where two headings read alike, the source gives them in different places.

Assay [1] concerns the target T1, His-Ste14p (yeast Icmt) (Saccharomyces cerevisiae, UniProt P32584).
T1 sequence (P32584 1-239): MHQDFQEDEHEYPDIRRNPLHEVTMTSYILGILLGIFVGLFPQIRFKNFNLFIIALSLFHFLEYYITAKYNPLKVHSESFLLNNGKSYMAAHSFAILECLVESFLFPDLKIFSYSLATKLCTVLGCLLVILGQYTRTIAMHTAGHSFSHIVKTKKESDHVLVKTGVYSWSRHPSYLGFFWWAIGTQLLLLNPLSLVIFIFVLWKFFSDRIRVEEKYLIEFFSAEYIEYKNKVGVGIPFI
The settings on record: cited from earlier work.

Assay [2] concerns the target T1, His-Ste14p (yeast Icmt). The format is biochemical. As to conditions: pH 7.5, 30 °C; for Vmax: pmol of methyl groups transferred to substrate; for Vmax / Km: crude membrane preparations, 20 μM [14C]SAM, 100 mM Tris-HCl, 30 min, liquid scintillation counting; for Km: read-out: Km(app), apparent values (single SAM concentration, membrane suspension); for Vmax/Km: catalytic efficiency, from Vmax and apparent Km, crude membranes. In outline:
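Membranes from yeast strain CH2704 overexpressing His-Ste14p: 100 000g pellet resuspended in 10 mM Tris-HCl pH 7.5, stored at −80 °C. Reaction: membranes plus substrate, 20 μM [14C]SAM (50–60 mCi/mmol), 100 mM Tris-HCl pH 7.5, 30 °C for 30 min. Stopped with 1 M NaOH/1% SDS; base-labile [14C]methyl diffused onto filter over scintillant, rt for 2.5 h, then counted. Km apparent: single SAM level, peptide partitions into membranes.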

Assay [3] deals with His-Ste14p (crude membranes). The format is binding, Saccharomyces cerevisiae. As to conditions: 16 in competition with 17, 5 to 200 μM. The essentials: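 Crude membranes (100 μg) from a Δste14 yeast strain overexpressing His-Ste14p, in 10 mM Tris-HCl pH 7.5, preincubated with increasing competitor peptide; diazirine photoprobe then added, 4 °C for 5 min. Irradiated at 365 nm, 30 min on ice. Solubilized in RIPA/10% SDS; neutravidin-agarose pulldown 2 h at 4 °C, three washes, eluted in SDS sample buffer at 65 °C for 30 min. 12% SDS-PAGE, α-Ste14p immunoblot (1:500).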

The term Km denotes the substrate concentration at which the rate is half of its maximum. Consider `CC(=O)N[C@@H](CSC/C=C(\C)CC/C=C(\C)CCC=C(C)C)C(=O)O` [AFC, N-acetyl-S-farnesyl-L-cysteine], for which the Vmax/Km at His-Ste14p (yeast Icmt) [1] (catalytic efficiency, previously reported) is listed as 54 pmol min^–1 mg^–1 μM^–1. Further, the Vmax at His-Ste14p (yeast Icmt) [1] (pmol of methyl groups transferred to substrate, previously reported) is reported as 870 ± 15 pmol min^–1 mg^–1. The Km on His-Ste14p (yeast Icmt) [1] (read-out: Km(app), apparent values, previously reported) was 15.9 ± 0.9 µM.
“Biotin-Peg4-K(5-Fam)YIIKGVFWDPAC(C5-m-BP)-OH [compound 19]”: at His-Ste14p (yeast Icmt) [2], the Vmax was 217 ± 3 pmol min^–1 mg^–1 and the Km came out at 27.8 ± 1 µM.
With “Biotin-Peg4-K(5-Fam)YIIKGVFWDPAC(C10-Diazirine)-OH [compound 16]”, the “site of photolabeling, inferred from competition” value in assay [3] was “labeling the substrate binding site of His-Ste14p”. Moreover, on His-Ste14p (yeast Icmt) [2], the Vmax/Km is reported as 143 pmol min^–1 mg^–1 μM^–1, the Vmax turned out to be 947 ± 4 pmol min^–1 mg^–1 and the Km was found to be 6.6 ± 0.2 µM. The Vmax on His-Ste14p (yeast Icmt) [2] (listed as diazirine-containing peptide) was determined as 947 pmol min^–1 mg^–1.
As for “Biotin-Peg4-YIIKGVFWDPAC(Fr)-OH [compound 17]”, at His-Ste14p (yeast Icmt) [2], the Vmax/Km amounted to 157 pmol min^–1 mg^–1 μM^–1 and the Vmax is listed as 1919 ± 30 pmol min^–1 mg^–1.

The record behind these values is article PMC3985442 (The Journal of Organic Chemistry, 2014).
